# Results: ChEMBL document CHEMBL1123566, “Synthesis and cardiac electrophysiological activity of 2- and 3-[(substituted phenyl)alkyl]quinuclidines. Structure-activity relationships” (1987)
# Values joined by “and” are separate entries in the source; they are usually repeats but may differ in a detail not shown here. Identical values can stand only once.
# Experiments:
# Canis familiaris [1] = species on record: Canis familiaris; assay: In vitro electrophysiological evaluation in canine cardiac Purkinje fibres reported as percent change Vmax concentration range of 0.1-100 uM; Minimal (<IO%increase or a decrease in CT); format: functional; details: Canis lupus familiaris; Purkinje fiber
# Outline: (§1)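 Canine cardiac Purkinje fibres, intracellular microelectrode recording, paced at a basic cycle length of 1 s. APD95 and Vmax read simultaneously. Compound: 10 mM stock in deionized water, diluted into Tyrode's solution, tested over the stated concentration range. Each fibre used once as its own control. Result is % change from control, given at 10 µM or as the maximum with its concentration. M = <10% decrease or an increase in Vmax.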
# Canis familiaris [2] = species on record: Canis familiaris; assay: In vitro electrophysiological evaluation in canine cardiac Purkinje fibres reported as percent change Vmax concentration range of 0.1-10 uM; Minimal (<IO%increase or a decrease in CT); format: functional; details: Canis lupus familiaris; Purkinje fiber; outline: as §1
# Canis familiaris [3] = species on record: Canis familiaris; assay: In vitro electrophysiological evaluation in canine cardiac Purkinje fibres reported as maximum percent change Vmax concentration range of 0.1-10 uM; Minimal (<IO%increase or a decrease in CT); format: functional; details: Canis lupus familiaris; Purkinje fiber; outline: as §1
# Canis familiaris [4] = species on record: Canis familiaris; assay: In vitro electrophysiological activity in canine cardiac Purkinje fibres given as maximum % change for action potential duration at 0.1-100 uM concentration; format: functional, Canis lupus familiaris, Purkinje fiber
# Outline: (§2)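 Canine cardiac Purkinje fibres, intracellular recording at 1 s basic cycle length, over cumulative concentration ranges. Compound 10 mM stock in deionized water diluted into Tyrode's. Each fibre used once as its own control. Value is the maximum % change from control in APD at 95% repolarization, with the concentration where it occurred; both values given if a biphasic response (>20% reversal) occurred.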
# Canis familiaris [5] = species on record: Canis familiaris; assay: In vitro electrophysiological activity in canine cardiac Purkinje fibres given as maximum % change for action potential duration at 0.1-10 uM concentration; format: functional, Canis lupus familiaris, Purkinje fiber; outline: as §2
# Canis familiaris [6] = species on record: Canis familiaris; assay: In vitro electrophysiological evaluation in canine cardiac Purkinje fibres reported as % change for action potential duration at 0.1-10 uM concentration range; format: functional, Canis lupus familiaris, Purkinje fiber; outline: as §1
# Canis familiaris [7] = species on record: Canis familiaris; assay: In vitro electrophysiological evaluation in canine cardiac Purkinje fibres reported as maximum percent change Vmax concentration range of 0.1-100 uM; format: functional; details: Canis lupus familiaris; Purkinje fiber; outline: as §1
# Canis familiaris [8] = species on record: Canis familiaris; assay: In vitro electrophysiological evaluation in canine cardiac Purkinje fibres reported as % change for action potential duration at 0.1-100 uM concentration range; format: functional, Canis lupus familiaris, Purkinje fiber; outline: as §1
# Canis familiaris [9] = species on record: Canis familiaris; assay: In vitro electrophysiological evaluation in canine cardiac ventricular muscle reported as maximum % change for functional refractory period (FRP) at 0.1-100 uM concentration range; concentration at which it occurred is 100 uM.; parameters: species or system Canis lupus familiaris, Muscle tissue
# Outline: (§3)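 Canine right ventricle and papillary muscle strips in oxygenated Tyrode's solution, fitted with stimulating and recording electrodes. The extra-stimulus conduction-interval method was adapted for in vitro use. FRP and CT were read from a conduction-interval curve before and after various compound concentrations, and expressed as percent change from control. Compounds were taken from 10 mM deionized-water stock into Tyrode's. Each strip was used once as its own control.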
# Canis familiaris [10] = species on record: Canis familiaris; assay: In vitro electrophysiological evaluation in canine cardiac ventricular muscle reported as % change for the functional refractory period (FRP) at 10 uM at concentration range of 0.1-100 uM; parameters: species or system Canis lupus familiaris, Muscle tissue; outline: as §3
# Canis familiaris [11] = species on record: Canis familiaris; assay: In vitro electrophysiological evaluation in canine cardiac ventricular muscle reported as % change for conduction time(CT) at 10 uM at 0.1-100 uM concentration range; Minimal (<10% decrease or increase in CT).; format: functional, Canis lupus familiaris, Muscle tissue
# Canis familiaris [12] = species on record: Canis familiaris; assay: In vitro electrophysiological evaluation in canine cardiac ventricular muscle reported as maximum % change for conduction time(CT) at 0.1-100 uM concentration range; Minimal (<10% decrease or increase in CT).; format: functional, Canis lupus familiaris, Muscle tissue; outline: as §3
# Canis familiaris [13] = species on record: Canis familiaris; assay: In vitro electrophysiological evaluation in canine cardiac Purkinje fibres reported as percent change Vmax at 10 uM at concentration range of 0.1-100 uM; Minimal (<10% decrease or increase in V max).; format: functional, organism-based; details: Canis lupus familiaris, Purkinje fiber; outline: as §1
# Canis familiaris [14] = species on record: Canis familiaris; assay: In vitro electrophysiological evaluation in canine cardiac Purkinje fibres reported as percent change Vmax at 10 uM at concentration range of 1-100 uM; Minimal (<10% decrease or increase in V max).; format: functional; details: Canis lupus familiaris, Purkinje fiber; outline: as §1
# Canis familiaris [15] = species on record: Canis familiaris; assay: In vitro electrophysiological evaluation in canine cardiac Purkinje fibres reported as maximum percent change Vmax concentration range of 1-100 uM; Minimal (<10% decrease or increase in V max).; format: functional; details: Canis lupus familiaris; Purkinje fiber; outline: as §1
# Canis familiaris [16] = species on record: Canis familiaris; assay: In vitro electrophysiological evaluation in canine cardiac Purkinje fibres reported as maximum percent change Vmax concentration range of 0.1-100 uM; Minimal (<10% decrease or increase in V max).; format: functional; details: Canis lupus familiaris; Purkinje fiber; outline: as §1
# Canis familiaris [17] = species on record: Canis familiaris; assay: (§4) In vitro electrophysiological evaluation in canine cardiac occurred is 100 uM; format: functional; details: Canis lupus familiaris; Heart
# Canis familiaris [18] = species on record: Canis familiaris; assay: In vitro electrophysiological evaluation in canine cardiac Purkinje fibres reported as % change for action potential duration at 10 uM at 0.1-100 uM concentration range; format: functional, Canis lupus familiaris, Purkinje fiber; outline: as §1
# Canis familiaris [19] = species on record: Canis familiaris; assay: In vitro electrophysiological evaluation in canine cardiac Purkinje fibres reported as % change for action potential duration at 10 uM at 1-100 uM concentration range; format: functional, Canis lupus familiaris, Purkinje fiber; outline: as §1
# Canis familiaris [20] = species on record: Canis familiaris; assay: In vitro electrophysiological evaluation in canine cardiac Purkinje fibres reported as % change for action potential duration at a concentration of 10 uM; format: functional, Canis lupus familiaris, Purkinje fiber; outline: as §1
# Canis familiaris [21] = species on record: Canis familiaris; assay: In vitro electrophysiological activity in canine cardiac occurred is 100 uM; format: functional, Canis lupus familiaris, Heart
# Canis familiaris [22] = species on record: Canis familiaris; assay: In vitro electrophysiological evaluation in canine cardiac ventricular muscle reported as maximum % change for functional refractory period (FRP) at 0.1-100 uM concentration range; concentration at which it occurred is 100 uM; parameters: species or system Canis lupus familiaris, Muscle tissue; outline: as §3
# Canis familiaris [23] = species on record: Canis familiaris; assay: In vitro electrophysiological evaluation in canine cardiac ventricular muscle reported as maximum % change for functional refractory period (FRP) at 0.1-100 uM concentration range; concentration at which it occurred is 10 uM; parameters: species or system Canis lupus familiaris, Muscle tissue; outline: as §3
# Canis familiaris [24] = species on record: Canis familiaris; assay: In vitro electrophysiological evaluation in canine cardiac Purkinje fibres reported as percent change Vmax at 10 uM at concentration range of 0.1-100 uM.; format: functional, organism-based; details: Canis lupus familiaris, Purkinje fiber; outline: as §1
# Canis familiaris [25] = species on record: Canis familiaris; assay: In vitro electrophysiological activity in canine cardiac occurred is 10 uM; format: functional, Canis lupus familiaris, Heart
# Canis familiaris [26] = species on record: Canis familiaris; assay: In vitro electrophysiological evaluation in canine cardiac Purkinje fibres reported as percent change Vmax at 10 uM at concentration range of 1-100 uM; format: functional; details: Canis lupus familiaris, Purkinje fiber; outline: as §1
# Canis familiaris [27] = species on record: Canis familiaris; assay: as §4; format: functional; details: Canis lupus familiaris; Heart; remark: listed apart in the source
smiles,measurement,setting,value
CCCCCCC[N+]12CCC(CC1)C(CCc1ccc(Cl)cc1)C2.[Br-] (stereo not given),Vmax,Canis familiaris [1],< 10%
same,Vmax,Canis familiaris [2],< 10%
same,Vmax,Canis familiaris [3],< 10%
same,APD95,Canis familiaris [4],23%
same,APD95,Canis familiaris [5],26%
same,APD95,Canis familiaris [6],23%
same,Vmax,Canis familiaris [7],-58%
same,APD95,Canis familiaris [8],22%
CS(=O)(=O)Nc1ccc(C(=O)CCC2C(=O)C3CCN2CC3)cc1.Cl (stereo not given),FRP,Canis familiaris [9],32% and 21% and 24%
same,FRP,Canis familiaris [10],18% and 12% and 13%
same,CT,Canis familiaris [11],<10%
same,CT,Canis familiaris [12],<10%
same,Vmax,Canis familiaris [13],< 10%
same,Vmax,Canis familiaris [14],< 10%
same,Vmax,Canis familiaris [15],< 10%
same,Vmax,Canis familiaris [16],< 10%
same,Vmax,Canis familiaris [17],-24%
same,APD,Canis familiaris [18],24%
same,APD95,Canis familiaris [18],-1% and 10%
same,APD95,Canis familiaris [19],5%
same,APD95,Canis familiaris [20],16%
same,APD95,Canis familiaris [21],36% and 18%
CCOC(=O)C(CC1C(=O)C2CCN1CC2)C(=O)c1ccc([N+](=O)[O-])cc1.Cl (stereo not given),FRP,Canis familiaris [22],38%
same,FRP,Canis familiaris [23],22%
same,FRP,Canis familiaris [10],22% and 35%
same,CT,Canis familiaris [11],<10%
same,CT,Canis familiaris [12],<10%
same,Vmax,Canis familiaris [13],< 10%
same,Vmax,Canis familiaris [24],-12%
same,Vmax,Canis familiaris [17],-26% and -13% and -18%
same,APD95,Canis familiaris [18],23% and 22%
same,APD95,Canis familiaris [20],2%
same,APD95,Canis familiaris [21],-12% and 0% and -5%
same,APD95,Canis familiaris [25],23% and 22%
CCOC(=O)C(CC1C(=O)C2CCN1CC2)C(=O)c1ccc(NS(C)(=O)=O)cc1.Cl (stereo not given),FRP,Canis familiaris [22],7% and 16%
same,FRP,Canis familiaris [10],5% and 9%
same,CT,Canis familiaris [11],<10%
same,CT,Canis familiaris [12],<10%
same,Vmax,Canis familiaris [26],-24%
same,Vmax,Canis familiaris [14],< 10%
same,Vmax,Canis familiaris [15],< 10%
same,Vmax,Canis familiaris [27],-36%
same,APD95,Canis familiaris [19],12%
same,APD95,Canis familiaris [20],11%
same,APD95,Canis familiaris [21],39% and 40%
